KCNK3 block: human KCNK3 channel inhibition, primary screen. B-score at 10 µM. CHO-KCNK3 thallium flux, FluxOR fluorescence; stronger effect = lower value. AID 602410. O14649. 340,000 tested, 0.84% active;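 active = B-score under library mean minus 4 SD, starting fluorescence ratio at most library mean plus 5 SD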;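 note: more negative B-score means stronger inhibition of thallium flux through KCNK3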
KCNQ1 pot: potentiators or activators of human KCNQ1 potassium channel. P51787. 310,000 tested, 0.35% active. AID 2648. B-score at 10 µM. CHO-K1 KCNQ1, thallium flux FluxOR fluorescence; stronger effect = higher value;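 active = fluorescence ratio B-score, a plate-corrected score, at least three library SD, with initial intensity B-score within 5 SD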
Target sequence (P51787 whole entry, looked up): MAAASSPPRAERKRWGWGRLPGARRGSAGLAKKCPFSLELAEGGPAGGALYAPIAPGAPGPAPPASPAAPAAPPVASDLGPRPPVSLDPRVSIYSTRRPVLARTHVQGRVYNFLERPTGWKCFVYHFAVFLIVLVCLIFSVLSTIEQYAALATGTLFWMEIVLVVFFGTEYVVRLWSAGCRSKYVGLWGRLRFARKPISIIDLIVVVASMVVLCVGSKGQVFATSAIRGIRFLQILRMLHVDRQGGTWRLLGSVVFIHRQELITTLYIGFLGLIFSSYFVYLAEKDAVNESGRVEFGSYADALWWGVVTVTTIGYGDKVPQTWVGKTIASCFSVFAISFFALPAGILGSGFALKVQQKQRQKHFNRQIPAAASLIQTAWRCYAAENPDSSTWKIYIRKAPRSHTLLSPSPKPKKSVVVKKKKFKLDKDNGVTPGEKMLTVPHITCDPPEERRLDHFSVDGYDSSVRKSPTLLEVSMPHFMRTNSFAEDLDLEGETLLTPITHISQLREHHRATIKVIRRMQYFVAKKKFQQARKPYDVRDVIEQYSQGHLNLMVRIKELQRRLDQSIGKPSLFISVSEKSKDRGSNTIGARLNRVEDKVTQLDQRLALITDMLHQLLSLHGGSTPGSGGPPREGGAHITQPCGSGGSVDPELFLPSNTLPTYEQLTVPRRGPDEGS
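System: CHO-K1 cells stably expressing KCNQ1 / Medium: assay buffer for compound exposure, DMSO matched across wells / Reagent: thallium- and potassium-containing depolarizing buffer / Compound: one concentration, matched DMSO / Incubation: 20 min compound pretreatment at room temperature / Measured by: kinetic FluxOR fluorescence, 10 s baseline plus 110 s post-stimulus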
KCNK9 block: inhibitors of human KCNK9 two-pore domain potassium channel | AID 488922 | B-score at 10 µM | Q9NPC2 | HEK293 KCNK9, FluxOR thallium flux fluorescence; stronger effect = lower value | 310,000 tested, 1.2% active;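 active = ratio B-score over 3 SD below the library mean, with starting fluorescence within 5 SD of its mean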;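 note: negative B-score means less thallium flux so channel inhibition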
KCNQ1 inh: human KCNQ1 channel inhibition; CHO-K1 KCNQ1, FluxOR thallium flux fluorescence; stronger effect = higher value; B-score at 10 µM; 310,000 tested, 1.3% active; AID 2642;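 active = compounds whose thallium flux B-score, printed positive for inhibition, exceeds three library SD while starting fluorescence stays within three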;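 note: channel opened by potassium depolarization with thallium stimulus after 20 min compound exposure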
Kir21 block: blocks the mouse Kir2.1 inward-rectifier potassium channel | B-score at 10 µM | HEK293-Kir2.1, FluxOR thallium flux fluorescence; stronger effect = lower value | 310,000 tested, 0.85% active;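 active = fluorescence ratio B-score at or below minus 3 SD of library scores, with starting-brightness B-score within 2 SD, cut at about -4.2 in these data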;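 note: channel flux triggered by added potassium and thallium sulfate stimulus; B-score of peak minus minimum fluorescence over baseline after thallium stimulus; more negative B-score means stronger Kir2.1 block with less thallium influx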
hERG protect: shields human hERG channel from block by proarrhythmic agents | Q12809 | AID 1511 | activation (rescue from dofetilide block), less the hit threshold, % at 10 µM | 310,000 tested, 0.51% active | CHO-hERG, FluxOR thallium flux, dofetilide IC70 present;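 active = activation above the mean of controls blocked by dofetilide plus 5 SD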;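 note: thallium influx through hERG after potassium depolarization seen as dye fluorescence rise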
KCNK3 confirm: human KCNK3 channel inhibition, confirmation assay. CHO-KCNK3 thallium flux, FluxOR fluorescence; 0% buffer, 100% carvedilol maximal block. shares compounds with KCNK3 block. ratio percent of control, % at 10 µM. 2,400 tested, 99% active;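 active = ratio percent of control, averaged over triplicates, above buffer control mean plus 5 SD, cut at about 64% in these data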;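 note: ratio is the fluorescence rise from min to max over baseline after thallium stimulus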
KCNK3 uninduced: KCNK3 inhibitor counter-screen hit in non-induced cells. non-induced KCNK3 parental cells, FluxOR thallium flux; stronger effect = lower value. thallium flux ratio (lower = more inhibition) at 10 µM. 2,400 tested, 40% active. AID 651747. shares compounds with KCNK3 block;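 active = thallium flux ratio, averaged over three wells, more than 5 SD below the buffer control mean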;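 note: host cells are CHO cells without KCNK3 induction; ratio is peak minus trough fluorescence over baseline then normalized to buffer controls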
* marks the source's active call; other numbers are inactive results; i = inactive; / = not tested or not shown. This is a sample that favours compounds with a hit; in the whole collection about 3.7% have one here.

SMILES	KCNK3 block	KCNQ1 pot	KCNK9 block	KCNQ1 inh	Kir21 block	hERG protect	KCNK3 confirm	KCNK3 uninduced
C/C=C(\C)C(=O)OC1c2c(ccc3ccc(=O)oc23)OC(C)(C)C1OC(C)=O (stereo not drawn)	i	i	i	i	-1.2	-10	/	/
CCN(CC)CC(O)COc1ccccc1C(=O)CCc1ccccc1 (stereo not drawn)	i	i	i	i	0	-11	/	/
CCCOP(=O)(c1ccccc1)c1ccccc1	i	i	i	i	0.84	-5	/	/
COc1ccc(Nc2ccc(Cl)nn2)cc1	i	i	i	i	1	-5	/	/
O=c1cc(SCc2ccc(Cl)cc2Cl)nc[nH]1	i	/	/	/	/	/	/	/
Cc1ccc(C(=O)CC2(O)C(=O)N(C)c3ccc(Br)cc32)c(C)c1 (stereo not drawn)	-9.6*	i	i	i	-2.4	1	93*	i
Cc1c(/C=N/NC(=O)c2ccccc2O)c2ccccn2c1C(=O)c1ccc(F)cc1	-11*	i	-7.9*	10*	0.1	-20	129*	0.16*
CCCN1CCN(C(=O)Nc2cccc(C(F)(F)F)c2)CC1	-10*	i	i	i	0.18	-11	106*	i
CC(NC(=O)COC(=O)c1c[nH]c2ccccc12)c1ccccc1 (stereo not drawn)	i	/	/	/	/	/	/	/
N#Cc1cc2c(nc1SCc1ccc(Cl)nc1)CCCCC2	-11*	i	-7*	i	2.1	-14	116*	0.16*
Cc1ccc(OCCC(=O)N(CC(=O)Nc2ccccc2C(F)(F)F)Cc2ccco2)cc1	i	i	i	i	-3.1	-5	/	/
O=C(N/N=C\c1ccc(Cl)cc1Cl)c1sccc1-n1cccc1	-9.4*	i	i	i	0.74	-2	93*	i
C/C(=N\Nc1ccc([N+](=O)[O-])cc1[N+](=O)[O-])C(C)C(C)C (stereo not drawn)	-9.2*	i	i	8*	-0.41	-8	93*	0.14*
COc1ccccc1N1CCN(C(=O)c2sc3ncnc(N4CCN(c5ccccn5)CC4)c3c2C)CC1	i	i	i	i	0.23	-15	/	/
COc1ccccc1C1=CC(=O)CC(C)(C)C1=O	i	/	/	/	/	/	/	/
O=C(c1ccc(F)cc1)N1CCC(C(=O)N2CCN(S(=O)(=O)c3cccc([N+](=O)[O-])c3)CC2)CC1	i	i	i	i	-0.37	-11	/	/
Cc1ccc(C)c(OCCCCn2cnc3ccccc3c2=O)c1	i	i	i	i	-1.7	-9	/	/
Cc1ccc(NC(=O)CSc2nc(N)cc(=O)[nH]2)cc1S(=O)(=O)N1CCCCCC1	i	/	/	/	/	/	/	/
CCCCN(C)Cc1cc(=O)oc2ccc3ccccc3c12	-9.3*	i	i	i	-0.32	-8	120*	0.15*
O=C(NN1CCOCC1)c1ccc(F)cc1	i	i	i	i	-0.68	-12	/	/
CC1CCc2c(sc3nn[nH]c(=O)c23)C1 (stereo not drawn)	i	i	i	i	0.01	-10	/	/
c1ccc(-c2nc(-n3nc4ccccc4n3)nc3ccccc23)cc1	-14*	i	-7.9*	i	1.3	-14	88*	0.15*
COc1ccc(C(=O)NC(C)CCc2ccccc2)cc1 (stereo not drawn)	i	i	i	i	1.5	-2	/	/
O=C(N/N=C/c1cc(Cl)c(O)c(Cl)c1)c1cc2c(ccc3ccccc32)o1	-11*	i	i	12*	0.95	-28	101*	0.15*
CCOc1ccccc1NC(=S)NC(=O)CCCOc1ccc(Cl)cc1Cl	-11*	i	i	i	-0.62	2	109*	i
SMILES	KCNK3 block	KCNQ1 pot	KCNK9 block	KCNQ1 inh	Kir21 block	hERG protect	KCNK3 confirm	KCNK3 uninduced
Cc1ccc(NC(=O)c2cccs2)cc1NC(=O)c1ccco1	-8.8*	i	i	i	0.1	-6	105*	i
COc1cc(C)c(C)cc1S(=O)(=O)N1CCN(Cc2ccccc2)CC1	i	i	i	i	-0.18	-7	/	/
CCOC(=O)CNC(=S)N(Cc1ccco1)Cc1ccccc1Cl	-10*	i	i	i	-0.32	-7	124*	i
COC(=O)C1=C(C)N=C2SC(C)C(=O)N2C1c1cccs1 (stereo not drawn)	-12*	i	i	i	0.77	-5	0	i
C(=C\CSc1nnnn1-c1ccccc1)/CSc1nnnn1-c1ccccc1	-9.7*	i	i	i	-1.9	-15	106*	i
CCOC(=O)C1CCN(c2nc3c(C)cccn3c(=O)c2/C=C(\C#N)S(=O)(=O)c2ccccc2)CC1	-9.3*	i	i	i	-0.99	-13	95*	i
CCC(=O)N1CCN(c2ccc(NC(=O)c3cc4ccccc4o3)cc2Cl)CC1	i	i	i	i	0.36	-17	/	/
CCC(C)(c1ccc(C(=O)OC)s1)c1ccc(C(=O)OC)s1	-9.1*	i	i	i	-2.1	-7	119*	0.14*
Cc1cc(C)cc(C(=O)Nc2cccc(NC(=O)c3ccco3)c2)c1	-11*	i	-8*	i	-0.3	-11	101*	i
COc1ccccc1NS(=O)(=O)c1cccc(C(=O)N/N=C2\CC(=O)CC(C)(C)C2)c1	i	i	i	i	0.06	-2	/	/
CC(C)(C)C(=O)Nc1nnc(SCC(=O)NC2CC2)s1	i	i	i	i	-0.9	-4	/	/
CCCC(=O)c1c[nH]c(C(=O)NCCc2ccccn2)c1	-11*	i	i	i	0.84	-6	70*	i
Cc1ccc(-c2csc3ncnc(N4CCN(Cc5ccccc5)CC4)c23)cc1	-11*	i	i	i	-0.13	-11	119*	i
c1ccc(-c2csc(N3CCCCCC3)n2)cc1	i	i	i	i	1.4	-5	/	/
O=C(Nc1ccc(Cl)cn1)c1ccc(Br)c(S(=O)(=O)N2CCCCC2)c1	i	i	-7.4*	i	1.1	-5	102*	i
COc1ccc(C=O)cc1CN1CCCN(Cc2ccc(Cl)cc2)S1(=O)=O	i	i	i	i	-1.3	-3	/	/
O=S(Cc1ccc(Br)cc1)Cc1nnc(SCc2ccc(Cl)cc2)n1-c1ccccc1 (stereo not drawn)	-10*	i	i	i	-0.25	-7	98*	i

High-throughput results deposited in PubChem by Johns Hopkins Ion Channel Center.
